Assay results: the EternaBench riboswitch data

Tested on: MS2 coat protein
Assay: apparent Kd, MS2 coat protein; higher = weaker binding; RNA-MaP array; FMN 200 µM where present
Procedure, shortened: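 Binding was read on Illumina sequencing-chip clusters where stalled E. coli RNA polymerase had transcribed each design. A titration of SNAP-549-labelled MS2 coat protein began at 0.7 or 1.5 nM and doubled to 3 µM, once without ligand and once with constant ligand, in 100 mM Tris-HCl pH 7.5, 80 mM KCl, 4 mM MgCl2, BSA, DTT, yeast tRNA and Tween-20. The apparent Kd is the median of filtered per-cluster binding-curve fits, based on green signal normalised to red-channel RNA signal and control-cluster median Fmax.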

[1] = designed as: OFF switch for flavin mononucleotide, no ligand
[2] = ligand present: flavin mononucleotide, designed as: OFF switch for flavin mononucleotide
[3] = designed as: ON switch for flavin mononucleotide, no ligand
[4] = ligand present: flavin mononucleotide, designed as: ON switch for flavin mononucleotide

Sequence | apparent Kd [1] [nM] | apparent Kd [2] [nM] | apparent Kd [3] [nM] | apparent Kd [4] [nM]
ACAUGAUAUGUAGGAUAUCACAUUAAUUGUUUUAUAAUUGUAUUUUGGAUUUGAGAAGGACAUUUACAUGAGGAUCACCCAUGU | 15.6 | 12.3 |  | 
ACAUGCGGAUGAGGAUAUUCAUCCAUGAGGAUAGAAGAAGGCAUACAUGAGGAUCACCCAUGUAUACGCAUGAGGAUCCCUUAU | 23.6 | 28.7 |  | 
ACAUGCUGCCGGCAGGAUAUCGCUUGGCGGACAUGAGGAUCACCCAUGUGAGAAAGUCGCGCGCGCGAGAAGGGCCAUGGUAUCAG |  |  | 98.2 | 80
ACAUGUACAGAGGAUAUGCGCCUUGGCAACGGUGUAGAAGGCUGAACAUGAGGAUCACCCAUGUGCAAUCCAGC | 28.4 | 146 |  | 
ACAUGUUAUGUAGGAUAUUAUACACAUGAGGAUCACCCAUGUAACCGGAGGCUUUACUAUGAGUAUGAGAAGGGUAUGAACAUG | 138 | 145 |  | 
ACCAAUGCAGGAUAUACAUGAGGAUCACCCAUGUAUAACCUACAUAGAUGAUCAUCAUGUAGAAGGGCAUUGGA | 12.5 | 10.1 |  | 
ACCAAUGGAGGAUAUACAUGAGGAUCACCCAUGUUUAUCCUACAUAGGUGAAAAACAUGUAGAAGGCCAUUGGA | 14.8 | 13.2 |  | 
ACCAGCUCGUCAGGAUAUACGUCACUGCGUCAGCAGUGUGGUAAGAUCACAUGAGGAUCACCCAUGUAGAAGGGACGAGCUGAU | 13.3 | 245 |  | 
ACCAUGGUACAGAAGGGCAAUUUAUUUAUUUAUUAUUUAGUACUGCAUUGCAGGAUAUGUUUAACAUGAGGAUCACCCAUGUAC |  |  | 31.8 | 21.4
ACCAUGUAAGGAUAUGCGCGGCCCUAAAUCAAUGAGCAAGCGCAGAAGGUACAUGAGGAUCACCCAUGUCACCG | 16.6 | 51.4 |  | 
ACCAUUUACUAAUCUUCUAUACAUGAGGAUCACCCAUGUUUUGAGGAUAUCAGCGUGAAACACGCUGAGAAGGCAAAACAUUCG | 72 | 393 |  | 
ACCGUAUGAACAUGAGGAUCACCCAUGUAAACGGAAACGAAUGAGGAUAUCGAUAGCAAAGCUAUCGAGAAGGCAUGGGACGGU |  |  | 64.5 | 26.8
ACCUAGCCCAGGCCCACGGCAUCACAGGAUAUGCCGAUAACAUGAGGAUCACCCAUGUCAACUCCGCAGAAGGGUGAUAUCGUG |  |  | 89.2 | 13.5
ACCUCACAUGAGGAUCACCCAUGUCAGGAUAUCUUUUAAAACAGCAAUCCUGUCGCUGAGAGAAGGGACAUUAA | 27.6 | 35.6 |  | 
ACCUUACAUGAGGAUCACCCAUGUCAGGAUAUCUCGGGCGGCCAAGGGCCGGCCGCCCAGAGAAGGGACGAGGA | 14.5 | 13.7 |  | 
ACCUUACAUGAGGAUCACCCAUGUUAGGAUAUCUCGCUUGCGCUGUCACAGCGCAAGCAGAGAAGGGACGCGGG | 35.2 | 40.9 |  | 
ACGAAACAUGAGGAUCACCCAUGUGCUUAAAGUGUAGGAUAUGGGAUAGCCUAGGUAGUCUCAGAAGGGCACCAAU |  |  | 45.1 | 22.5
ACGACGAAAGUCGAACGAUGAUCGAGAAGGACAUGAGGAUCACCCAUGUCCGCUGUAACAGCCAUGUAGGAUAUCGAUCAUCGA | 3.59 | 3.83 |  | 
ACGACGAAAGUCGAACGAUGAUCGAGAAGGACAUGAGGAUCACCCAUGUUCCCUGUAACAGGCAUGUAGGAUAUCGAUCAUCGA | 3.99 | 7.18 |  | 
ACGAUGUCAGGAUAUCGAUCACGGGUCUGAAGACACGUGUUUGAGAAGGGACAUGAGGAUCACCCAUGUGUCUA | 43.6 | 223 |  | 
ACGCAUUGCCUUUGGUAGUGCGUAACAUGAGGAUCACCCAUGUAGGAUAUGGUAGGCUUUGCUUACCAGAAGGACAUUAUAAAC | 29.3 | 48.5 |  | 
ACGCGUUGGGAGAAGGUACUUUAAUUAGGUUACACAUGAGGAUCACCCAUGUAAGGAUAUCCCAUCGUGUAAUAUUAUACAGCA | 8.06 | 7.39 |  | 
ACGGCUGUCAGAGGAUAUGGUUACAUGAGGAUCACCCAUGUCAAGGGUCUAAUUAAGUAUAACUACUAGAAGGCUGAUGGCCGA | 282 | 129 |  | 
ACGUAUCAUGUAGGAUAUGGCCCAGGAACUUGGUCAGAAGGACAUGAGGAUCACCCAUGUAGAGUAUGUUAGGAUGACGUAUGC | 92.9 | 173 |  | 
ACGUUUUAUGCAGGAUAUUGAAAUUUAUUACAACAAGAAGGGCAAUACAUGAGGAUCACCCAUGUCAGCAUGGUAUUAAAGUUC | 18 | 16.1 |  | 
ACUAAGGAGGUAGGAUAUUGUGUGGUGGCCGGGCUCCCACGGCGAGCGGCACAAGAAGGAUCCCAACAUGAGGAUCACCCAUGU |  |  | 48.9 | 26.1
ACUACUUAGUGAGGAUAUACAUAAUUUAUAACUGUAGAAGGCACAAACCUCAAUACAUGAGGAUCACCCAUGUGGUAUAUCUAU | 188 | 380 |  | 
ACUAUACGAGGAUAUACUGACGGGCCUCAGGCAUCCAUCAGACAUGAGGAUCACCCAUGUAGAAGGCGUAUACU | 56.1 | 158 |  | 

Sequence | apparent Kd [1] [nM] | apparent Kd [2] [nM] | apparent Kd [3] [nM] | apparent Kd [4] [nM]
ACUAUACGAGGAUAUACUGUCAGUACUCAGACAUAAAUAUGACAUGAGGAUCACCCAUGUAGAAGGCGUUUACU | 29 | 39 |  | 
ACUAUACGAGGAUAUACUGUCAGUACUCAGAGAUUAAUGUGACAUGAGGAUCACCCAUGUAGAAGGCGUUUACU | 31.9 | 35.3 |  | 
ACUGACAUGAGGAUCACCCAUGUCUUGAAUAGGUCAAAUUCACAGGAUAUGCGCUUUGACAGGGCGCAGAAGGGUGAUGCAAUG |  |  | 70.2 | 11.8
ACUGUUAGAGUCUUCCUUAUCACAUGAGGAUCACCCAUGUGGAGAAGGGACUGUAUCGUUAUCAGUUAGGAUAUCCAUGUGUGC | 4.62 | 4.72 |  | 
ACUUACUGAGGAUAUACAUAGAUUUACAUGAGGAUCACCCAUGUUCCUCUAUGUAUAUAUGUAGAAGGCAGAAGGU | 24.6 | 77.8 |  | 
ACUUCCCAGGAGAAGGGACAAGGCGGAGCCCGUACAUGAGGAUCACCCAUGUCAGGAUAUCCAUGCCGGAAGCUAACCCAGUUA | 6.42 | 10.1 |  | 
AGAAAACAUGAGGAUCACCCAUGUGAGGAUAUGCAAAUAUAUACGAAAGAUUAUAAAAGCAGAAGGCACAAAAG | 111 | 130 |  | 
AGAAACUACGAGAAGGACAUAUGAUUCUUCAGAUACAUGAGGAUCACCCAUGUAGGAUAUCGUAGUUUCAGGAUCGUGAGAUCA | 14 | 97.7 |  | 
AGAAACUACGAGAAGGACAUAUGGUACUUCAGAUACAUGAGGAUCACCCAUGUAGGAUAUCGUAGUUUCAGGAUCGUGAGAUCA | 9.58 | 42.6 |  | 
AGAAACUACGAGAAGGACAUGUGGUAAAACGCAAACAUGAGGAUCACCCAUGUAGGAUAUCGUAGUUUCAGGAUCGUGAGAUCA | 589 | 26.9 |  | 
AGAAAGGAAGGAUAUACAAGAAAGCUGGGCAACGUCUCAGAACAUGAGGAUCACCCAUGUAGAAGGUCCAGGAA | 25.2 | 34.3 |  | 
AGAACACAUGAGGAUCACCCAUGUGAGGAUAUCGAUGUCCCAGGGCGGGUGCGGGACUCGAGAAGGCACUUGGA | 41.9 | 88 |  | 
AGAACUGAUAGAGGAUAUGUUUUACAUGAGGAUCACCCAUGUGUACAAGGAUCAAUAUAUUUGUUACAGAAGGCUAUUAGUGAG | 11.8 | 18.7 |  | 
AGAAGUAUGCAGGAUAUGGGAACCUAUUGACAUUCAGAAGGGCAUACAUGAGGAUCACCCAUGUGGCCUCCCAG | 19.3 | 35.1 |  | 
AGACAUACUCAAGGAUAUCGUCGUACAUGAGGAUCACCCAUGUCGCACUUCUAAAGAGAAGUUGGCGAGAAGGUGAGGUUCGUU |  |  | 18.8 | 7.76
AGACGGAUCCGCGGUCGAUGCUAACUAGAAGGGCAGGUCACAUGAGGAUCACCCAUGUAGUAUAUGUAGGAUAUAGGAAGCGUG |  |  | 95.2 | 20.9
AGAGACUUGGGAGGAUAUGCCUGAUGGACACGGGCAGAAGGCCCAAACAUGAGGAUCACCCAUGUAUCUAAGCCCUGGAAGGGC |  |  | 310 | 20.6
AGAGGUCGCACAGGAUAUCAUACAUGAGGAUCACCCAUGUCAGAAAACAAAUGAGAAGGGUGCGCAUUAAUUGCUUGUGAAGAA |  |  | 15.1 | 5.12
AGAUAACACCAGAAGGACAUGAGGAUCACCCAUGUAGGAUAUGGGCAUCACUCGAGAAAGAAAAGACCAAAUGGACACAUGGUC |  |  | 162 | 12.8
AGAUAACACCAGAAGGACAUGAGGAUCACCCAUGUAGGAUAUGGGCAUCACUCGAGAAAGAUACGACCAAAAGGACACGCGAUC |  |  | 85 | 10.3
AGAUAGUCAGGAUAUACAUGGAUGAUACACGUAUUUCCACUACAUGAGGAUCACCCAUGUAGAAGGGACUAUCA | 27.6 | 15.1 |  | 
AGAUAUGAUGCAGGAUAUCUAUCUUGAAUGAGGAGAGAAGGGCAAGCAGAGAGAUAAGCCUUAUGACAUGAGGAUCACCCAUGU | 10.2 | 8.61 |  | 
AGAUCACAUGAGGAUCACCCAUGUGAGGAUAUAGAUUCAAGAGCUUCGGCUCUAAAGUCUAGAAGGCGCUAUGA | 25.1 | 25.6 |  | 
AGAUCACAUGAGGAUCACCCAUGUGAGGAUAUGAUACUAUGUACUUCGGUACAUAGUAUCAGAAGGCAUAUGAA | 27.7 | 33.4 |  | 
AGAUCCUGAGUCAGGAUAUAGAGGCGAAAGCCUGGCUAGAAGGGACAUGAGGAUCACCCAUGUGGGUUCGUGCC | 20.2 | 66.5 |  | 
AGAUGACAAUGUCAUCUUCGUCGGACAUGAGGAUCACCCAUGUAGGAUAUGCUACUCAAAGAGUAGCAGAAGGACAUGUGUCUU | 19.7 | 41.1 |  | 
AGAUGGCGAGGAUAUACAUGAGGAUCACCCAUGUGAGAGAAAAGAGUGAGGAAGAAAAGUAGAAGGCGCUGUCA | 80.6 | 130 |  | 
